Measured values: ChEMBL document CHEMBL4673227, “Development of Gleevec Analogues for Reducing Production of β-Amyloid Peptides through Shifting β-Cleavage of Amyloid Precursor Proteins” (J Med Chem, 2019)
The source made the active and inactive calls. No cut-off for these calls is given here.

Tests used:
[1] = tested on: N2a; assay: Inhibition of beta secretase in mouse N2a cells expressing FL APP695 assessed as reduction of A-beta levels at 2 uM incubated for 5 hrs by MSD-ELISA
[2] = tested on: N2a; assay: Inhibition of gamma secretase in mouse N2a cells expressing FL APP695 assessed as reduction of A-beta levels at 1 uM incubated for 5 hrs by MSD-ELISA; assay type: cell-based
[3] = Stability in mouse liver microsomes assessed as parent compound remaining level at 10 uM after 0.5 hrs by HPLC-MS/MS analysis; assay type: ADME, Microsome; details: read-out: Stabilty
[4] = Stability in mouse liver microsomes assessed as parent compound remaining level at 1 uM after 0.5 hrs by HPLC-MS/MS analysis; assay type: ADME, Microsome; details: read-out: Stabilty
[5] = Drug level in C57BL/6J mouse brain at 50 mg/kg, ip measured after 4 hrs by LC-MS/MS analysis; assay type: ADME, organism-based; details: read-out: Drug uptake
Summary of the method: (§1)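 Mesylate salts in water ([…], 125 μL) given i.p. at 50 or 150 mg/kg to 8-week-old male C57BL/6J mice. Brain and plasma harvested 4 h post-dose and snap-frozen. Brain homogenized and extracted twice with ethanol, plasma extracted with acetonitrile, both with internal standard. Drug quantified by LC-MS/MS; n = 3 or 4.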

[6] = Stability in human liver microsomes assessed as parent compound remaining level at 10 uM after 1 hrs by HPLC-MS/MS analysis; assay type: ADME, Microsome; details: read-out: Stabilty
[7] = Stability in human liver microsomes assessed as parent compound remaining level at 1 uM after 0.5 hrs by HPLC-MS/MS analysis; assay type: ADME, Microsome; details: read-out: Stabilty
[8] = Stability in human liver microsomes assessed as parent compound remaining level at 1 uM after 1 hrs by HPLC-MS/MS analysis; assay type: ADME, Microsome; details: read-out: Stabilty
[9] = Drug level in C57BL/6J mouse plasma at 50 mg/kg, ip measured after 4 hrs by LC-MS/MS analysis; assay type: ADME, organism-based
Summary of the method: as §1

[10] = Stability in human liver microsomes assessed as parent compound remaining level at 10 uM after 0.5 hrs by HPLC-MS/MS analysis; assay type: ADME, Microsome; details: read-out: Stabilty
[11] = Stability in mouse liver microsomes assessed as parent compound remaining level at 10 uM after 1 hrs by HPLC-MS/MS analysis; assay type: ADME, Microsome; details: read-out: Stabilty
[12] = Stability in mouse liver microsomes assessed as parent compound remaining level at 1 uM after 1 hrs by HPLC-MS/MS analysis; assay type: ADME, Microsome; details: read-out: Stabilty
[13] = Inhibition of beta secretase in mouse N2a695 cells assessed as reduction in A-beta 42 levels incubated for 5 hrs by ELISA; assay type: cell-based; details: N2a695, 5 h
Summary of the method: (§2)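 Mouse N2a695 cells (N2a overexpressing human APP695), grown in Opti-MEM/DMEM with 5% FBS and geneticin at 37 °C, 5% CO₂. Cells seeded overnight in 6-well plates, >95% confluent, then given fresh medium with compounds (2.5–10 μM, diluted from DMSO stocks) for 5 h. Secreted Aβ40/Aβ42 measured by ELISA or MSD ELISA against DMSO control; 2–3 experiments averaged.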

[14] = Inhibition of beta secretase in mouse N2a695 cells assessed as reduction in A-beta 40 levels incubated for 5 hrs by ELISA; assay type: cell-based; details: N2a695, 5 h
Summary of the method: as §2

[15] = Toxicity in mouse N2a695 cells assessed as reduction in cell viability at 5 to 10 uM incubated for 5 hrs; assay type: cell-based; details: n2a695, 5 h, dose 5-10 µM
Summary of the method: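 N2a cells exposed to compounds at 10 μM for 5 h alongside the Aβ assay. Cell viability/density compared with DMSO control.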

[16] = tested on: N2a695; assay: Inhibition of beta secretase in mouse N2a695 cells assessed as reduction in A-beta 40 levels at 5 to 10 uM incubated for 5 hrs by ELISA; assay type: cell-based; details: dose 5-10 µM
Summary of the method: as §2

[17] = tested on: N2a695; assay: Inhibition of beta secretase in mouse N2a695 cells assessed as reduction in A-beta 42 levels at 5 to 10 uM incubated for 5 hrs by ELISA; assay type: cell-based; details: dose 5-10 µM
Summary of the method: as §2

[18] = tested on: Mus musculus; assay: Inhibition of FA-soluble A-beta-40 levels in 2xTg AD mouse model at 100 mg/kg, po BID for 4 days and once daily on day 5 by ELISA; assay type: functional, organism-based; details: time 5.0 day
Summary of the method: (§3)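 2xTg AD females (APP Swedish/PS1ΔE9), 5 months old, n = 7 per group. 2a-mesylate 20 mg/mL in water with 0.1% methylcellulose, 100 mg/kg by gavage, or vehicle, twice daily 8 h apart for 4 days, then once on day 5. Euthanized 4 h after last dose. Left hemisphere homogenized in 1% Triton X-100 TBS (pH 7.4), then insoluble Aβ extracted with 70% formic acid and measured by ELISA.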

[19] = tested on: N2a695; assay: Inhibition of beta secretase in mouse N2a695 cells assessed as reduction in A-beta 40 levels at 5 uM treated 1 hr after BACE IV treatment and further incubated for 5 hrs by ELISA; assay type: cell-based
Summary of the method: (§4)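 N2a695 cells pretreated with BACE IV for 1 h, then treated with compound plus BACE IV for 5 h. Secreted Aβ40 and Aβ42 measured by ELISA.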

[20] = tested on: Mus musculus; assay: Inhibition of FA-soluble A-beta-42 levels in 2xTg AD mouse model at 100 mg/kg, po BID for 4 days and once daily on day 5 by ELISA; assay type: functional, organism-based
Summary of the method: as §3

[21] = tested on: N2a695; assay: Inhibition of beta secretase in mouse N2a695 cells assessed as reduction in A-beta 42 levels at 5 uM treated 1 hr after BACE IV treatment and further incubated for 5 hrs by ELISA; assay type: cell-based
Summary of the method: as §4

[22] = Drug level in brain of wild-type mouse at 50 mg/kg, po after 6 hrs by LC-MS/MS analysis; details: in vivo
[23] = Drug level in brain of wild-type mouse at 50 mg/kg, po after 12 hrs by LC-MS/MS analysis; details: in vivo
[24] = Drug level in plasma of wild-type mouse at 50 mg/kg, po after 12 hrs by LC-MS/MS analysis; details: in vivo
[25] = Drug level in plasma of wild-type mouse at 50 mg/kg, po after 24 hrs by LC-MS/MS analysis; details: in vivo
[26] = tested on: N2a695; assay: Inhibition of beta secretase in mouse N2a695 cells assessed as reduction in A-beta 42 levels at 10 uM incubated for 5 hrs by ELISA; assay type: cell-based
Summary of the method: as §2

[27] = Drug level in C57BL/6J mouse plasma at 150 mg/kg, ip measured after 4 hrs by LC-MS/MS analysis; assay type: ADME, organism-based
Summary of the method: as §1

[28] = tested on: N2a; assay: Inhibition of gamma secretase in mouse N2a cells expressing APP-C99 assessed as reduction of A-beta40 levels at 10 uM incubated for 5 hrs by MSD-ELISA relative to control; assay type: cell-based
Summary of the method: (§5)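 N2a cells transfected with plasmids for full-length APP695 or APP-C99. After 48 h, fresh medium with compounds (10 μM) added for 5 h. Supernatant Aβ40, Aβ42, sAPPα and sAPPβ measured by MSD ELISA against DMSO; BACE IV (2 μM) and DAPT (1 μM) run alongside.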

[29] = Drug level in C57BL/6J mouse brain at 150 mg/kg, ip measured after 4 hrs by LC-MS/MS analysis; assay type: ADME, organism-based; details: read-out: Drug uptake
Summary of the method: as §1

[30] = tested on: N2a; assay: Inhibition of gamma secretase in mouse N2a cells expressing APP-C99 assessed as reduction of A-beta42 levels at 10 uM incubated for 5 hrs by MSD-ELISA relative to control; assay type: cell-based
Summary of the method: as §5

[31] = Toxicity in mouse up to 150 mg/kg, po QD for 5 days; assay type: organism-based; details: in vivo, 120 h, time 5 day
Summary of the method: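 Wild-type mice given the compound by oral gavage, increasing amounts up to 150 mg/kg once daily for 5 days. Animals observed for signs of toxicity.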

| concentration at 4 h [5] | concentration at 4 h [9] | IC50 [13] | IC50 [14] | Compound | Activity [15] | inhibition [16] | inhibition [17] | also measured |
| --- | --- | --- | --- | --- | --- | --- | --- | --- |
| – | – | – | – | C[C@H](NC(=O)Cc1cc(F)cc(F)c1)C(=O)N[C@H](C(=O)OC(C)(C)C)c1ccccc1 | – | – | – | inhibition [1]: Active; inhibition [2]: Active |
| < 1 ng/g | 100 nM | – | – | CS(=O)(=O)O.Cc1ccc(NC(=O)c2ccc(CN3CCN(C)CC3)cc2)cc1Nc1nccc(-c2cccnc2)n1 [IMATINIB MESYLATE] | – | – | – | remaining at 0.5 h, 10 µM [3]: 22.5%; remaining at 0.5 h, 1 µM [4]: 7.3%; remaining at 1 h, 10 µM [6]: 66.4%; remaining at 0.5 h, 1 µM [7]: 40.4%; remaining at 1 h, 1 µM [8]: 15.9%; remaining at 0.5 h, 10 µM [10]: 95.4%; remaining at 1 h, 10 µM [11]: 5.1%; remaining at 1 h, 1 µM [12]: 1.7% |
| 127 ng/g | – | > 5 µM | > 5 µM | Cc1ccc(NC(=O)c2ccc(C3CCN(C)CC3)cc2)cc1Nc1nccc(-c2cccnc2)n1 | Non-Toxic | Active | Active | – |
| – | – | – | – | Cc1ccc(NC(=O)c2ccc(CCN(C)C)cc2)cc1Nc1nccc(-c2cccnc2)n1 [listing 1 of 2 here] | – | Active | Active | inhibition [18]: Active; inhibition [19]: Active; inhibition [20]: Active; inhibition [21]: Active |
| – | – | – | – | CS(=O)(=O)O.Cc1ccc(NC(=O)c2ccc(CCN(C)C)cc2)cc1Nc1nccc(-c2cccnc2)n1 | – | – | – | Drug uptake [22]: Active; Drug uptake [23]: Not Active; Drug uptake [24]: Active; Drug uptake [25]: Not Active |
| – | – | – | – | CNCCc1ccc(C(=O)Nc2ccc(C)c(Nc3nccc(-c4cccnc4)n3)c2)cc1 | – | – | – | inhibition [26]: Active |
| – | – | > 5 µM | > 5 µM | Cc1ccc(NC(=O)c2ccc(CCN(C)C)cc2C(F)(F)F)cc1Nc1nccc(-c2cccnc2)n1 | Non-Toxic | Active | Active | concentration at 4 h [27]: 11600 nM; inhibition [28]: 25%; concentration at 4 h [29]: 60 ng/g; inhibition [30]: 25% |
| 27 ng/g | 2500 nM | > 5 µM | > 5 µM | Cc1ccc(NC(=O)c2ccc(CCN(C)C)cc2)cc1Nc1nccc(-c2cccnc2)n1 [listing 2 of 2 here] | Non-Toxic | – | – | remaining at 0.5 h, 10 µM [3]: 15.1%; Activity [31]: Non-Toxic; remaining at 0.5 h, 1 µM [4]: 7.9%; remaining at 1 h, 10 µM [6]: 56.5%; remaining at 0.5 h, 1 µM [7]: 61.9%; remaining at 1 h, 1 µM [8]: 29.2%; remaining at 0.5 h, 10 µM [10]: 77.1%; remaining at 1 h, 10 µM [11]: 2.3%; remaining at 1 h, 1 µM [12]: 1.3% |
| 21 ng/g | 1000 nM | > 5 µM | > 5 µM | Cc1ccc(NC(=O)c2ccc(N3CCN(C)CC3)cc2)cc1Nc1nccc(-c2cccnc2)n1 | Non-Toxic | Active | Active | – |
| – | – | – | – | Cc1ccc(NC(=O)c2ccc(CCN)cc2)cc1Nc1nccc(-c2cccnc2)n1 | – | – | – | inhibition [26]: Active |
| 39 ng/g | 2300 nM | > 5 µM | > 5 µM | Cc1ccc(NC(=O)c2ccc(C3CCCN(C)C3)cc2)cc1Nc1nccc(-c2cccnc2)n1 (configuration not stated) | Non-Toxic | Active | Active | – |
